Experimental data from ChEMBL document CHEMBL1140759, “Synthesis, anti-Toxoplasma gondii and antimicrobial activities of benzaldehyde 4-phenyl-3-thiosemicarbazones and 2-[(phenylmethylene)hydrazono]-4-oxo-3-phenyl-5-thiazolidineacetic acids” (Bioorg Med Chem, 2008).
In brackets after ≈: the same amount, converted by molar mass.

Key:
[1] = test system: Bacillus subtilis; assay: Antimicrobial activity against Bacillus subtilis at 100 ug/disc; assay type: functional; settings: read-out: IZ
How it was run: (§1)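 Disc diffusion on agar plates inoculated with a standardized microbial suspension, with paper discs carrying known compound amounts. DMSO-only discs served as negative controls, and chloramphenicol, rifampicin (bacteria) or nistatin (fungi) as references. The read-out is the mean inhibition zone diameter in mm. Each run was done three times and repeated if results differed.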

[2] = test system: Klebsiella pneumoniae; assay: Antimicrobial activity against Klebsiella pneumoniae at 100 ug/disc; assay type: functional; settings: read-out: IZ; how it was run: as §1
[3] = test system: Micrococcus luteus; assay: Antimicrobial activity against Micrococcus luteus at 100 ug/disc; assay type: functional; settings: read-out: IZ; how it was run: as §1
[4] = test system: Escherichia coli; assay: Antimicrobial activity against Escherichia coli at 100 ug/disc; assay type: functional; settings: read-out: IZ; how it was run: as §1
[5] = test system: Staphylococcus aureus; assay: Antimicrobial activity against Staphylococcus aureus; assay type: functional
How it was run: (§2)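 Tube dilution MIC, run on compounds with a disc-diffusion zone of at least 18 mm. The DMSO stock (1 mg/mL) was serially diluted to 10–220 µg/mL final in medium, and strains were inoculated at 10^8/mL. Media were tryptic soy or nutrient agar for bacteria and Sabouraud liquid for fungi, incubated 24–48 h at 37 °C (bacteria) or 30 °C (fungi). MIC is the lowest concentration giving clear tubes.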

[6] = test system: Staphylococcus aureus; assay: Antimicrobial activity against Staphylococcus aureus at 100 ug/disc; assay type: functional; settings: read-out: IZ
How it was run: (§3)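 Agar disc diffusion: paper discs loaded with compound placed on agar plates seeded with a standardised microbial suspension. DMSO-only discs served as negative control. Chloramphenicol and rifampicin (bacteria) or nistatin (fungi) gave reference zones. Read-out was mean zone of inhibition diameter (mm). Each experiment was run three times and repeated if results differed.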

[7] = test system: Enterococcus faecalis; assay: Antimicrobial activity against Streptococcus faecalis; assay type: functional; how it was run: as §2
[8] = test system: Candida; assay: Antimicrobial activity against Candida sp. IMUR1224 at 300 ug/disc; assay type: functional; settings: read-out: IZ; how it was run: as §1
[9] = test system: Toxoplasma gondii; assay: Antiparasitic activity against Toxoplasma gondii infected african green monkey Vero cells at 2 mM assessed as infected cells; assay type: functional
How it was run: (§4)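 Vero cells were infected with RH-strain tachyzoites (5:1 parasite:cell) for 1 h, washed with PBS, and grown 24 h at 37 °C in medium 199 with 5% FCS. Compound was then added for 24 h. Cells were fixed with Bouin's, stained with Giemsa, and at least 400 cells were counted by light microscopy for the percentage infected. Hydroxyurea and sulfadiazine served as references.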

[10] = test system: Candida; assay: Antimicrobial activity against Candida sp. IMUR4249 at 300 ug/disc; assay type: functional; settings: read-out: IZ; how it was run: as §1
[11] = test system: Candida; assay: Antimicrobial activity against Candida sp. IMUR720 at 300 ug/disc; assay type: functional; settings: read-out: IZ; how it was run: as §1
[12] = test system: Toxoplasma gondii; assay: Inhibition of intracellular parasite Toxoplasma gondii; assay type: functional, organism-based
How it was run: (§5)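 Infected Vero cultures were exposed to compound at 0.01–30 mM for 24 h, in triplicate per assay. IC50 for infected cells and intracellular parasites was derived by non-linear regression, using trypan blue exclusion.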

[13] = test system: Candida albicans; assay: Antimicrobial activity against Candida albicans at 300 ug/disc; assay type: functional; settings: read-out: IZ; how it was run: as §1
[14] = test system: Staphylococcus aureus; assay: Antimicrobial activity against Staphylococcus aureus at 300 ug/disc; assay type: functional; settings: read-out: IZ; how it was run: as §1
[15] = test system: Vero; assay: Inhibition of uninfected african green monkey Vero cells; assay type: cell-based; settings: Chlorocebus sabaeus
[16] = test system: Klebsiella pneumoniae; assay: Antimicrobial activity against Klebsiella pneumoniae at 300 ug/disc; assay type: functional; settings: read-out: IZ; how it was run: as §1
[17] = test system: Escherichia coli; assay: Antimicrobial activity against Escherichia coli at 300 ug/disc; assay type: functional; settings: read-out: IZ; how it was run: as §1
[18] = test system: Toxoplasma gondii; assay: Antiparasitic activity against Toxoplasma gondii infected african green monkey Vero cells at 0.1 mM assessed as infected cells; assay type: functional; how it was run: as §4
[19] = test system: Toxoplasma gondii; assay: Antiparasitic activity against Toxoplasma gondii infected african green monkey Vero cells at 20 mM assessed as infected cells; assay type: functional; how it was run: as §4
[20] = test system: Mycolicibacterium smegmatis; assay: Antimicrobial activity against Mycobacterium smegmatis at 300 ug/disc; assay type: functional; settings: read-out: IZ; how it was run: as §1
[21] = test system: Toxoplasma gondii; assay: Antiparasitic activity against Toxoplasma gondii infected african green monkey Vero cells at 5 mM assessed as infected cells; assay type: functional; how it was run: as §4
[22] = test system: Bacillus subtilis; assay: Antimicrobial activity against Bacillus subtilis at 300 ug/disc; assay type: functional; settings: read-out: IZ; how it was run: as §1
[23] = test system: Toxoplasma gondii; assay: Inhibition of Toxoplasma gondii infected in african green monkey Vero cells; assay type: functional, organism-based; how it was run: as §5
[24] = test system: Micrococcus luteus; assay: Antimicrobial activity against Micrococcus luteus at 300 ug/disc; assay type: functional; settings: read-out: IZ; how it was run: as §1
[25] = test system: Mycobacterium tuberculosis; assay: Antimicrobial activity against Mycobacterium tuberculosis; assay type: functional
[26] = test system: Mycolicibacterium phlei; assay: Antimicrobial activity against Mycobacterium phlei at 300 ug/disc; assay type: functional; settings: read-out: IZ; how it was run: as §1
[27] = test system: Saccharomyces cerevisiae; assay: Antimicrobial activity against Saccharomyces cerevisiae at 300 ug/disc; assay type: functional; settings: read-out: IZ; how it was run: as §1
[28] = test system: Toxoplasma gondii; assay: Antiparasitic activity against Toxoplasma gondii infected african green monkey Vero cells at 8 mM assessed as infected cells; assay type: functional; how it was run: as §4
[29] = test system: Mycobacterium tuberculosis; assay: Antimicrobial activity against Mycobacterium tuberculosis at 300 ug/disc; assay type: functional; settings: read-out: IZ; how it was run: as §3
[30] = test system: Enterococcus faecalis; assay: Antimicrobial activity against Streptococcus faecalis at 300 ug/disc; assay type: functional; settings: read-out: IZ; how it was run: as §1
[31] = test system: Candida; assay: Antimicrobial activity against Candida sp. IMUR4249; assay type: functional; how it was run: as §2
[32] = test system: Mycolicibacterium smegmatis; assay: Antimicrobial activity against Mycobacterium smegmatis; assay type: functional; how it was run: as §2
[33] = test system: Enterococcus faecalis; assay: Antimicrobial activity against Streptococcus faecalis at 100 ug/disc; assay type: functional; settings: read-out: IZ; how it was run: as §1
[34] = test system: Mycolicibacterium smegmatis; assay: Antimicrobial activity against Mycobacterium smegmatis at 100 ug/disc; assay type: functional; settings: read-out: IZ; how it was run: as §1
[35] = test system: Mycobacterium tuberculosis; assay: Antimicrobial activity against Mycobacterium tuberculosis at 100 ug/disc; assay type: functional; settings: read-out: IZ; how it was run: as §3
[36] = test system: Mycolicibacterium phlei; assay: Antimicrobial activity against Mycobacterium phlei at 100 ug/disc; assay type: functional; settings: read-out: IZ; how it was run: as §1
[37] = test system: Candida; assay: Antimicrobial activity against Candida sp. IMUR4249 at 100 ug/disc; assay type: functional, organism-based; how it was run: as §3
[38] = test system: Candida; assay: Antimicrobial activity against Candida sp. IMUR1224 at 100 ug/disc; assay type: functional, organism-based; how it was run: as §3
[39] = test system: Candida; assay: Antimicrobial activity against Candida sp. IMUR720 at 100 ug/disc; assay type: functional, organism-based; how it was run: as §3
[40] = test system: Saccharomyces cerevisiae; assay: Antimicrobial activity against Saccharomyces cerevisiae at 100 ug/disc; assay type: functional, organism-based; how it was run: as §3

Compound | zone of inhibition at 300 µg/disc [8] | Activity [9] | zone of inhibition at 300 µg/disc [10] | zone of inhibition at 300 µg/disc [11] | IC50 [12] | zone of inhibition at 300 µg/disc [13] | zone of inhibition at 300 µg/disc [14] | IC50 [15] | zone of inhibition at 300 µg/disc [16] | zone of inhibition at 300 µg/disc [17] | Activity [18] | Activity [19] | zone of inhibition at 300 µg/disc [20] | Activity [21] | zone of inhibition at 300 µg/disc [22] | IC50 [23] | zone of inhibition at 300 µg/disc [24] | MBC [25] | MIC [25] | zone of inhibition at 300 µg/disc [26] | also measured
O=C(N[C@H](CO)[C@H](O)c1ccc([N+](=O)[O-])cc1)C(Cl)Cl [CHLORAMPHENICOL] | – | – | – | – | – | – | – | – | – | – | – | – | – | – | – | – | – | – | – | – | zone of inhibition at 100 µg/disc [1]: 27 mm; zone of inhibition at 100 µg/disc [2]: 25 mm; zone of inhibition at 100 µg/disc [3]: 50 mm; zone of inhibition at 100 µg/disc [4]: 27 mm; MBC [5]: 20 µg/mL (≈ 61.9 µM); MIC [5]: 25 µg/mL (≈ 77.4 µM); zone of inhibition at 100 µg/disc [6]: 25 mm; MBC [7]: 60 µg/mL (≈ 186 µM); MIC [7]: 70 µg/mL (≈ 217 µM)
O=C(O)CC1S/C(=N\N=C\c2ccc(Cl)cc2Cl)N(c2ccccc2)C1=O (configuration not stated) | < 7 mm | 18.08% | 14 mm | < 7 mm | 1000 µM | 7 mm | 10 mm | 2000 µM | < 7 mm | < 7 mm | 63.23% | 0% | 16 mm | 19.05% | 17 mm | 1500 µM | 20 mm | 60 µg/mL (≈ 142 µM) | 70 µg/mL (≈ 166 µM) | 12 mm | zone of inhibition at 300 µg/disc [27]: < 7 mm; Activity [28]: 0%; zone of inhibition at 300 µg/disc [29]: 22 mm; zone of inhibition at 300 µg/disc [30]: 15 mm
O=C(O)CC1S/C(=N\N=C\c2ccc(Cl)c(Cl)c2)N(c2ccccc2)C1=O (configuration not stated) | < 7 mm | 0% | 21 mm | < 7 mm | 1000 µM | 7 mm | 11 mm | 4000 µM | < 7 mm | < 7 mm | 101% | 0% | 13 mm | 0% | 16 mm | 1500 µM | 19 mm | 90 µg/mL (≈ 213 µM) | 100 µg/mL (≈ 237 µM) | 12 mm | zone of inhibition at 300 µg/disc [27]: < 7 mm; MFC [31]: 100 µg/mL (≈ 237 µM); MIC [31]: 120 µg/mL (≈ 284 µM); Activity [28]: 0%; zone of inhibition at 300 µg/disc [29]: 18 mm; zone of inhibition at 300 µg/disc [30]: 11 mm
CC(C)(C)c1cc(/C=N/N=C2\SC(CC(=O)O)C(=O)N2c2ccccc2)cc(C(C)(C)C)c1O (configuration not stated) | < 7 mm | 0% | < 7 mm | < 7 mm | 1000 µM | 9 mm | 26 mm | 1000 µM | < 7 mm | < 7 mm | 53.55% | 0% | 26 mm | 0% | 19 mm | 1000 µM | 22 mm | 100 µg/mL (≈ 208 µM) | 110 µg/mL (≈ 228 µM) | 16 mm | MBC [32]: 140 µg/mL (≈ 291 µM); MIC [32]: 150 µg/mL (≈ 311 µM); MBC [5]: 45 µg/mL (≈ 93.4 µM); MIC [5]: 50 µg/mL (≈ 104 µM); zone of inhibition at 300 µg/disc [27]: < 7 mm; Activity [28]: 0%; zone of inhibition at 300 µg/disc [29]: 23 mm; MBC [7]: 190 µg/mL (≈ 395 µM); MIC [7]: 200 µg/mL (≈ 415 µM); zone of inhibition at 300 µg/disc [30]: 18 mm
CO[C@H]1/C=C/O[C@@]2(C)Oc3c(C)c(O)c4c(O)c(c(/C=N/N5CCN(C)CC5)c(O)c4c3C2=O)NC(=O)/C(C)=C\C=C\[C@H](C)[C@H](O)[C@@H](C)[C@@H](O)[C@@H](C)[C@H](OC(C)=O)[C@@H]1C [RIFAMPIN] | – | – | – | – | – | – | – | – | – | – | – | – | – | – | – | – | – | 100 µg/mL (≈ 122 µM) | 110 µg/mL (≈ 134 µM) | – | zone of inhibition at 100 µg/disc [33]: 20 mm; MBC [32]: 130 µg/mL (≈ 158 µM); MIC [32]: 140 µg/mL (≈ 170 µM); zone of inhibition at 100 µg/disc [1]: 20 mm; zone of inhibition at 100 µg/disc [3]: 49 mm; zone of inhibition at 100 µg/disc [34]: 30 mm; zone of inhibition at 100 µg/disc [35]: 28 mm; zone of inhibition at 100 µg/disc [4]: 14 mm; zone of inhibition at 100 µg/disc [36]: 25 mm; zone of inhibition at 100 µg/disc [6]: 31 mm
NYSTATIN | – | – | – | – | – | – | – | – | – | – | – | – | – | – | – | – | – | – | – | – | inhibition zone (IZ) [37]: 32 mm; inhibition zone (IZ) [38]: 30 mm; inhibition zone (IZ) [39]: 20 mm; MFC [31]: 70 µg/mL; MIC [31]: 80 µg/mL; inhibition zone (IZ) [40]: 20 mm
